What all share (assay type): functional
Test [1] is described as follows: The minimum inhibitory concentration was measured against Herpes simplex virus type 1 (KOS strain) on E6SM cells. Conditions: Human alphaherpesvirus 1. The method, boiled down:
(§1)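 Antiviral endpoint was the concentration reducing virus-induced cytopathicity by 50% in […] cell cultures. Values are means of two to six independent determinations.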

In test [2] the test system is Human alphaherpesvirus 1. The test can be described thus: The minimum inhibitory concentration was measured on E6SM cells against Herpes simplex virus type 1 (F strain). The method, boiled down:
as §1

Test [3] is described as follows: The minimum inhibitory concentration was measured on E6SM cells against Herpes simplex virus type 1 (McIntyre strain). Conditions: Human alphaherpesvirus 1. The procedure, abridged:
as §1

Test [4] deals with Human alphaherpesvirus 1. Description: The minimum inhibitory concentration was measured on E6SM cells against TK+/TK-Herpes simplex virus type 1 (VMW1837 strain). The method, boiled down: as §1
Test [5] has as its system Human alphaherpesvirus 1. Description: The minimum inhibitory concentration was measured on E6SM cells against TK-Herpes simplex virus type 1 (B2006 strain). The method, boiled down:
as §1

The next test relates to Vaccinia virus. Description: The minimum inhibitory concentration was measured on E6SM cells against Vaccinia virus. The settings on record: Orthopoxvirus vaccinia. The method, boiled down:
as §1

A further test has as its system E6SM. The test can be described thus: The minimum inhibitory concentration was measured on E6SM cells for morphological alteration. The settings on record: Homo sapiens. The procedure, abridged:
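In uninfected E6SM cells, the value is the concentration giving a microscopically detectable change in normal cell morphology. Values are means of two to six independent determinations.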

In test [6] the test system is Human alphaherpesvirus 3. Description: The minimum inhibitory concentration was measured on HEL cells against TK-Varicella zoster virus (07/1 strain). The procedure, abridged: (§2)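 Antiviral endpoint was the concentration reducing virus plaque formation by 50% in HEL cell cultures. Values are means of two to six independent determinations.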
Test [7] deals with Human alphaherpesvirus 3. Description: The minimum inhibitory concentration was measured on HEL cells against TK-Varicella zoster virus (YS-R strain). Conditions: Human alphaherpesvirus 3, ys-r. The procedure, abridged:
as §2

Test [8] relates to Human alphaherpesvirus 3. Description: The minimum inhibitory concentration was measured on HEL cells against Varicella zoster virus (OKA strain). Conditions: Human alphaherpesvirus 3, oka. The method, boiled down: as §2
For test [9], the system named is Human alphaherpesvirus 3. The test can be described thus: The minimum inhibitory concentration was measured on HEL cells against Varicella zoster virus (YS strain). The procedure, abridged:
as §2

The subject of test [10] is HEL. Description: The […] was measured on HEL cells in cell growth. Conditions: Homo sapiens.
The test system of the next test is Human betaherpesvirus 5. Description: The minimum inhibitory concentration was measured on HEL cells against Cytomegalovirus virus (AD-169 strain). The procedure, abridged: as §2
Another test concerns Cytomegalovirus. Description: The minimum inhibitory concentration was measured on HEL cells against Cytomegalovirus virus (Davis strain). Conditions: Human betaherpesvirus 5. The method, boiled down:
as §2

Test [11] has as its system HEL. Description: The minimum inhibitory concentration was measured on HEL cells against Cytomegalovirus virus (AD-169 strain); (<400>100). Conditions: Homo sapiens. The method, boiled down: as §2
The test system of test [12] is HEL. The test can be described thus: The minimum inhibitory concentration was measured on HEL cells against TK-Varicella zoster virus (YS-R strain); (<400>100). The settings on record: Homo sapiens. The method, boiled down: as §2
Test [13] deals with HEL. The test can be described thus: The minimum inhibitory concentration was measured on HEL cells against Cytomegalovirus virus (Davis strain); (<400>100). The settings on record: Homo sapiens. The method, boiled down:
as §2

Here are results for eight compounds from ChEMBL document CHEMBL1127471, “Tricyclic analogues of acyclovir and ganciclovir. Influence of substituents in the heterocyclic moiety on the antiviral activity” (1994).

Each structure is given as a SMILES string. In brackets after ≈: the same amount, converted by molar mass. Where only a bound is given, the exact number is not on record here.

With `OCC(CO)OCN1CNc2c1nc1nc(-c3ccc(-c4ccccc4)cc3)cn1c2O`, the MIC in [1] was 0.02 µg/mL (≈ 0.0461 µM); with Human alphaherpesvirus 1 [2], 0.01 µg/mL (≈ 0.0231 µM); in test [3], 0.001 µg/mL (≈ 0.00231 µM); in the test on Human alphaherpesvirus 1 [4] it was 2.7 µg/mL (≈ 6.23 µM); in the test with Human alphaherpesvirus 1 [5] it was more than 60 µg/mL; in the test on Vaccinia virus, more than 70 µg/mL. Further, the MIC was more than 85 µg/mL in the test with E6SM; 25 µg/mL (≈ 57.7 µM) in the test with Human alphaherpesvirus 3 [6]; 20 µg/mL (≈ 46.1 µM) against Human alphaherpesvirus 3 [7]; 10 µg/mL (≈ 23.1 µM) with Human alphaherpesvirus 3 [8]; more than 50 µg/mL in the test with Human alphaherpesvirus 3 [9]; more than 200 µg/mL against HEL [10]. In addition, the MIC against Human betaherpesvirus 5 and in the test on Cytomegalovirus was more than 50 µg/mL each time.

On to `OCCOCN1CNc2c1nc1nc(-c3ccc(-c4ccccc4)cc3)cn1c2O`, for which the MIC in [1] was 1.3 µg/mL (≈ 3.22 µM); in the test on Human alphaherpesvirus 1 [2], 2 µg/mL (≈ 4.96 µM); in test [3], 0.7 µg/mL (≈ 1.74 µM); against Human alphaherpesvirus 1 [4], more than 55 µg/mL; with Vaccinia virus, more than 70 µg/mL; in the test on E6SM, not below 70 µg/mL. The MIC was more than 100 µg/mL against HEL [11]; 100 µg/mL (≈ 248 µM) in the test with Human alphaherpesvirus 3 [6]; more than 100 µg/mL in the test with HEL [12]; 65 µg/mL (≈ 161 µM) against Human alphaherpesvirus 3 [8]; 40 µg/mL (≈ 99.1 µM) against Human alphaherpesvirus 3 [9]; more than 200 µg/mL in the test on HEL [10]. Further, the MIC in the test with HEL [13] is more than 100 µg/mL.

For `Cc1cn2c(O)c3c(nc2n1)N(COCCO)CN3`, the MIC in test [1] is 0.8 µg/mL (≈ 3.02 µM); against Human alphaherpesvirus 1 [2], 0.58 µg/mL (≈ 2.19 µM); in [3] it was 1 µg/mL (≈ 3.77 µM); with Human alphaherpesvirus 1 [4] it was 40 µg/mL (≈ 151 µM); against Human alphaherpesvirus 1 [5], 127 µg/mL (≈ 479 µM); against Vaccinia virus, more than 190 µg/mL. Also, the MIC is more than 190 µg/mL in the test with E6SM; more than 50 µg/mL in the test on Human alphaherpesvirus 3 [6]; 70 µg/mL (≈ 264 µM) against Human alphaherpesvirus 3 [7]; 4.6 µg/mL (≈ 17.3 µM) in the test with Human alphaherpesvirus 3 [8]; 9.4 µg/mL (≈ 35.4 µM) against Human alphaherpesvirus 3 [9]; more than 200 µg/mL against HEL [10]. Further, the MIC against Human betaherpesvirus 5 and with Cytomegalovirus was more than 50 µg/mL throughout.

On to `Nc1nc2c(ncn2COCCO)c(=O)[nH]1` [ACYCLOVIR], for which the MIC was 0.02 µg/mL (≈ 0.0888 µM) in test [1]; 0.004 µg/mL (≈ 0.0178 µM) in the test with Human alphaherpesvirus 1 [2]; 0.07 µg/mL (≈ 0.311 µM) in [3]; 5 µg/mL (≈ 22.2 µM) against Human alphaherpesvirus 1 [4]; 70 µg/mL (≈ 311 µM) with Human alphaherpesvirus 1 [5]; more than 180 µg/mL in the test on Vaccinia virus. Besides, the MIC in the test with E6SM was 350 µg/mL (≈ 1550 µM); with Human alphaherpesvirus 3 [6], 13.7 µg/mL (≈ 60.8 µM); in the test on Human alphaherpesvirus 3 [7] it was 4.7 µg/mL (≈ 20.9 µM); against Human alphaherpesvirus 3 [8], 0.18 µg/mL (≈ 0.799 µM); in the test on Human alphaherpesvirus 3 [9], 0.38 µg/mL (≈ 1.69 µM); against HEL [10] it was more than 200 µg/mL. The MIC against Human betaherpesvirus 5 was 13.2 µg/mL (≈ 58.6 µM).

For the compound `O=c1[nH]c(=O)n([C@H]2C[C@H](O)[C@@H](CO)O2)cc1/C=C/Br` [BRIVUDINE], the MIC in test [1] turned out to be 0.003 µg/mL (≈ 0.00901 µM); in the test on Human alphaherpesvirus 1 [2] it was 0.005 µg/mL (≈ 0.015 µM); in test [3], 0.006 µg/mL (≈ 0.018 µM); with Human alphaherpesvirus 1 [4], 52 µg/mL (≈ 156 µM); in the test on Human alphaherpesvirus 1 [5], 15 µg/mL (≈ 45 µM); in the test on Vaccinia virus it was 0.22 µg/mL (≈ 0.66 µM). In addition, the MIC in the test with E6SM was more than 350 µg/mL; in the test with Human alphaherpesvirus 3 [6], 17.5 µg/mL (≈ 52.5 µM); against Human alphaherpesvirus 3 [7], 20 µg/mL (≈ 60 µM); with Human alphaherpesvirus 3 [8], 0.005 µg/mL (≈ 0.015 µM); in the test on Human alphaherpesvirus 3 [9] it was 0.003 µg/mL (≈ 0.00901 µM); against HEL [10], 60 µg/mL (≈ 180 µM). Moreover, the MIC in the test on Human betaherpesvirus 5 and against Cytomegalovirus was more than 20 µg/mL in each case.

As for `Nc1nc2c(ncn2COC(CO)CO)c(=O)[nH]1` [GANCICLOVIR], the MIC in [1] was 0.003 µg/mL (≈ 0.0118 µM); in the test with Human alphaherpesvirus 1 [2] it was 0.004 µg/mL (≈ 0.0157 µM); in [3], 0.004 µg/mL (≈ 0.0157 µM); in the test with Human alphaherpesvirus 1 [4], 0.08 µg/mL (≈ 0.313 µM); with Human alphaherpesvirus 1 [5], 4.5 µg/mL (≈ 17.6 µM); in the test with Vaccinia virus it was more than 80 µg/mL. Moreover, the MIC against E6SM is more than 270 µg/mL; in the test on Human alphaherpesvirus 3 [6], 1.5 µg/mL (≈ 5.88 µM); with Human alphaherpesvirus 3 [7] it was 1.4 µg/mL (≈ 5.49 µM); against Human alphaherpesvirus 3 [8], 0.5 µg/mL (≈ 1.96 µM); with Human alphaherpesvirus 3 [9], 1.4 µg/mL (≈ 5.49 µM); against HEL [10] it was more than 200 µg/mL. Further, the MIC with Human betaherpesvirus 5 was 1.5 µg/mL (≈ 5.88 µM); with Cytomegalovirus, 0.9 µg/mL (≈ 3.53 µM).

`O=c1[nH]c(=O)n([C@H]2C[C@H](O)[C@@H](CO)O2)cc1I` [IDOXURIDINE]: the MIC in test [1] is 20 µg/mL (≈ 56.5 µM); against Human alphaherpesvirus 1 [2], 7 µg/mL (≈ 19.8 µM); in [3], 4 µg/mL (≈ 11.3 µM); in the test with Human alphaherpesvirus 1 [4], 20 µg/mL (≈ 56.5 µM); with Vaccinia virus, more than 20 µg/mL; in the test on E6SM, not below 400 µg/mL.

For the compound `NC(=O)c1ncn([C@@H]2O[C@H](CO)[C@@H](O)[C@H]2O)n1` [RIBAVIRIN], the MIC in test [1] is 46 µg/mL (≈ 188 µM); against Human alphaherpesvirus 1 [2], 23 µg/mL (≈ 94.2 µM); in [3], 16 µg/mL (≈ 65.5 µM); with Human alphaherpesvirus 1 [4], 115 µg/mL (≈ 471 µM); against Human alphaherpesvirus 1 [5] it was 53 µg/mL (≈ 217 µM); in the test on Vaccinia virus it was 28 µg/mL (≈ 115 µM). The MIC in the test with E6SM came to 400 µg/mL (≈ 1640 µM).
